Laboratory results as given in ChEMBL document CHEMBL5154634, “A Modular Synthetic Route Involving N-Aryl-2-nitrosoaniline Intermediates Leads to a New Series of 3-Substituted Halogenated Phenazine Antibacterial Agents” (J Med Chem, 2021).
Values after ≈ are worked out from the molar mass of the structure shown. Active and inactive are the calls of the source. No cut-off for these calls is given here.

Assays:
Enterococcus faecium [1] = assay: Antibiofilm activity against methicillin-resistant vancomycin-resistant Enterococcus faecium ATCC 700221 biofilms assessed as biofilm eradication incubated for 24 hrs followed by incubation for 24 hrs in fresh medium by Calgary biofilm device assay; type: functional
How it was run: (§1)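 Calgary biofilm device. Mid-log culture diluted 1000-fold in TSB with 0.5% glucose; biofilms grown on pegs 24 h at 37 °C. Pegs washed and challenged with twofold compound dilutions for 24 h at 37 °C, then moved to fresh medium for 24 h. MBEC is the lowest concentration leaving wells non-turbid. At least three independent experiments.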

Enterococcus faecium [2] = assay: Bactericidal activity against methicillin-resistant vancomycin-resistant Enterococcus faecium ATCC 700221 planktonic cells assessed as planktonic eradication incubated for 24 hrs followed by incubation for overnight in fresh medium by Calgary biofilm device assay; type: functional
How it was run: (§2)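 Calgary biofilm device. Biofilms grown 24 h at 37 °C in TSB with 0.5% glucose, then challenged 24 h with twofold compound dilutions. 20 μL of challenge medium transferred into fresh TSB with 0.5% glucose and incubated overnight at 37 °C. MBC is the concentration with no visible turbidity. At least three independent experiments.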

[3] = test system: Staphylococcus epidermidis; assay: Bactericidal activity against methicillin-resistant Staphylococcus epidermidis ATCC 35984 planktonic cells assessed as planktonic eradication incubated for 24 hrs followed by incubation for overnight in fresh medium by Calgary biofilm device assay; type: functional; how it was run: as §2
HeLa = assay: Cytotoxicity against human HeLa cells assessed as reduction in cell viability incubated for 24 hrs by LDH release assay; type: toxicity, cell-based
How it was run: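 HeLa cells in DMEM with 10% FBS, treated at 70–80% confluence with 25, 50 and 100 μM for 24 h. LDH in supernatant measured by 30 min reaction at room temperature, then stop solution and absorbance at 490 nm. Controls: 2% Triton X-100 (maximum), medium only, DMSO vehicle. Three independent experiments.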

Erythrocyte = assay: Hemolytic activity against human RBC at 200 uM measured after 1 hr; type: toxicity, cell-based
How it was run: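 2% hRBCs exposed to compound at 200 μM final, added from DMSO stock, for 1 h at 37 °C. Supernatant OD read at 405 nm. Hemolysis normalized between DMSO (0%) and Triton X (100%); three independent experiments.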

Staphylococcus aureus [4] = assay: Antibacterial activity against methicillin-resistant Staphylococcus aureus BAA-44 assessed as bacterial growth inhibition incubated for 16 hrs by broth microdilution susceptibility test; type: functional
How it was run: (§3)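 CLSI broth microdilution with 11 twofold dilutions (0.05–50 μM). Medium was LB for the staphylococci and BHI for VRE 700221. About 10^5 cells per well from a log-phase culture. […] DMSO vehicle up to 0.5% v/v. At least three independent experiments.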

[5] = test system: Mycobacterium tuberculosis; assay: Antibacterial activity against Mycobacterium tuberculosis CDC1551 assessed as bacterial growth inhibition incubated for 5 days by luminescence based analysis; type: functional; conditions: CDC1551, 120 h, time 5 day
How it was run: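 Bioluminescent Mtb-lux CDC1551 reporter grown in Middlebrook 7H9 with 0.05% Tween 80, 10% OADC and kanamycin to OD600 0.4–0.8, then diluted to OD600 0.02. Added to twofold drug dilutions (0.003–200 μM). Incubated 5 days at 37 °C, 5% CO2. Luminescence read against 1% DMSO and 10 μM rifampicin controls to give % growth inhibition. MIC taken from a modified Gompertz fit.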

Enterococcus faecalis [6] = assay: Antibacterial activity against Enterococcus faecalis OG1RF ATCC 47077 assessed as bacterial growth inhibition incubated for 16 hrs by broth microdilution susceptibility test; type: functional
[7] = test system: Staphylococcus epidermidis; assay: Antibacterial activity against methicillin-resistant Staphylococcus epidermidis ATCC 35984 assessed as bacterial growth inhibition incubated for 16 hrs by broth microdilution susceptibility test; type: functional
How it was run: (§4)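 CLSI broth microdilution with 11 twofold dilutions (0.05–50 μM). About 10^5 cells per well from a log-phase culture. DMSO vehicle up to 0.5% v/v. At least three independent experiments.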

HepG2 = assay: Cytotoxicity against human HepG2 cells assessed as reduction in cell viability […] by Alamar blue assay; type: toxicity, cell-based
J774 = assay: Cytotoxicity against mouse J774 cells assessed as reduction in cell viability […] by Alamar blue assay; type: toxicity, cell-based
Staphylococcus aureus [8] = assay: Antibiofilm activity against methicillin-resistant Staphylococcus aureus BAA-1707 biofilms assessed as biofilm eradication incubated for 24 hrs followed by incubation for 24 hrs in fresh medium by Calgary biofilm device assay; type: functional; how it was run: as §1
[9] = test system: Mycobacterium tuberculosis; assay: Antibacterial activity against Mycobacterium tuberculosis H37Ra ATCC 25177 assessed as bacterial growth inhibition incubated for 7 days by absorbance based analysis; type: functional; conditions: H37Ra ATCC 25177, 168 h, time 7 day
How it was run: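 H37Ra grown 2 weeks in Middlebrook 7H9, then diluted to OD600 0.01. Compounds added in twofold dilutions, final 0.024–50 μM, with 0.5% DMSO and streptomycin as positive control. Incubated 7 days at 37 °C. MIC is the lowest concentration with no growth, with OD600 recorded. At least three independent experiments.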

Enterococcus faecalis [10] = assay: Antibiofilm activity against Enterococcus faecalis OG1RF ATCC 47077 biofilms assessed as biofilm eradication incubated for 24 hrs followed by incubation for 24 hrs in fresh medium by Calgary biofilm device assay; type: functional
How it was run: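 Calgary biofilm device. Biofilms grown 24 h at 37 °C in BHI from mid-log culture diluted 1000-fold. Pegs washed and then challenged 24 h with twofold serial dilutions. Pegs moved to fresh BHI for 24 h recovery. MBEC = lowest concentration leaving no turbidity; at least three independent experiments.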

Staphylococcus aureus [11] = assay: Bactericidal activity against methicillin-resistant Staphylococcus aureus BAA-1707 planktonic cells assessed as planktonic eradication incubated for 24 hrs followed by incubation for overnight in fresh medium by Calgary biofilm device assay; type: functional; how it was run: as §2
Enterococcus faecium [12] = assay: Antibacterial activity against vancomycin-resistant Enterococcus faecium ATCC 700221 assessed as bacterial growth inhibition incubated for 16 hrs by broth microdilution susceptibility test; type: functional; how it was run: as §3
[13] = Dissociation constant, pKa of the compound at 125 uM by UV-vis spectrophotometric analysis; type: physicochemical
How it was run: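 Compound at 125 μM final in phosphate buffers (KH₂PO₄/Na₂HPO₄) in 1:1 water/methanol, pH 4.07–9.66; ammonium hydroxide added for pH above 9.80. UV-vis scans 200–800 nm to find λmax of phenol and phenolate forms. Absorbance at each λmax plotted against pH.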

Staphylococcus aureus [14] = assay: Antibacterial activity against methicillin-resistant Staphylococcus aureus BAA-1707 assessed as bacterial growth inhibition incubated for 16 hrs by broth microdilution susceptibility test; type: functional; how it was run: as §4
[15] = Binding affinity to Fe2+ assessed as compound-Fe2+ complex formation by UV-vis spectroscopy
Enterococcus faecalis [16] = assay: Bactericidal activity against […] Enterococcus faecalis OG1RF ATCC 47077 planktonic cells assessed as planktonic eradication incubated for 24 hrs followed by incubation for overnight in fresh medium by Calgary biofilm device assay; type: functional
How it was run: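 Calgary biofilm device in BHI. Biofilms grown 24 h at 37 °C and challenged 24 h with twofold compound dilutions. Challenge medium subcultured 1:10 into fresh BHI overnight at 37 °C. MBC is the concentration with no turbidity. At least three independent experiments.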

[17] = test system: Staphylococcus epidermidis; assay: Antibiofilm activity against methicillin-resistant Staphylococcus epidermidis ATCC 35984 biofilms assessed as biofilm eradication incubated for 24 hrs followed by incubation for 24 hrs in fresh medium by Calgary biofilm device assay; type: functional; how it was run: as §1
Staphylococcus aureus [18] = assay: Antibiofilm activity against methicillin-resistant Staphylococcus aureus BAA-44 biofilms assessed as biofilm eradication incubated for 24 hrs followed by incubation for 24 hrs in fresh medium by Calgary biofilm device assay; type: functional; how it was run: as §1
Staphylococcus aureus [19] = assay: Antibacterial activity against methicillin-resistant Staphylococcus aureus clinical isolate 2 assessed as bacterial growth inhibition; type: functional
Staphylococcus aureus [20] = assay: Antibacterial activity against methicillin-resistant Staphylococcus aureus clinical isolate 1 assessed as bacterial growth inhibition; type: functional
Staphylococcus aureus [21] = assay: Antibacterial activity against methicillin-resistant Staphylococcus aureus 138 assessed as bacterial growth inhibition; type: functional
Staphylococcus aureus [22] = assay: Antibacterial activity against methicillin-resistant Staphylococcus aureus 129 assessed as bacterial growth inhibition; type: functional
Staphylococcus aureus [23] = assay: Antibacterial activity against methicillin-resistant Staphylococcus aureus 156 assessed as bacterial growth inhibition; type: functional
Staphylococcus aureus [24] = assay: Antibacterial activity against methicillin-resistant Staphylococcus aureus 147 assessed as bacterial growth inhibition; type: functional

Row | SMILES | MBEC (Enterococcus faecium [1]) | MBC [3] | IC50 (HeLa) | Activity (Erythrocyte) | MIC (Staphylococcus aureus [4]) | MIC [5] | MIC (Enterococcus faecalis [6]) | MIC [7] | IC50 (HepG2) | IC50 (J774) | MBEC (Staphylococcus aureus [8]) | MIC [9] | MBC (Staphylococcus aureus [11]) | MIC (Enterococcus faecium [12]) | pKa at 125 µM [13] | also measured
1 | Oc1c(Br)c(Cl)c(Br)c2nc3c(Oc4ccccc4)cccc3nc12 | 0.39 µM | 1.56 µM (≈ 0.75 µg/mL) | > 100 µM | 2.6% | 0.1 µM (≈ 0.0481 µg/mL) | 3.01 µM (≈ 1.45 µg/mL) | 0.78 µM (≈ 0.375 µg/mL) | 0.2 µM (≈ 0.0961 µg/mL) | > 200 µM | > 200 µM | 1.56 µM | 3.13 µM (≈ 1.5 µg/mL) | […] | 0.15 µM (≈ 0.0721 µg/mL) | – | MBC (Enterococcus faecium [2]): 0.78 µM (≈ 0.375 µg/mL); MBEC (Enterococcus faecalis [10]): 75 µM
2 | Oc1cc(Cl)cc2nc3c(Cl)cc(Cl)cc3nc12 | – | – | > 100 µM | <= 1% | 0.3 µM (≈ 0.0899 µg/mL) | 2.31 µM (≈ 0.692 µg/mL) | 9.38 µM (≈ 2.81 µg/mL) | – | > 200 µM | > 200 µM | 75 µM | 3.13 µM (≈ 0.938 µg/mL) | 18.8 µM (≈ 5.63 µg/mL) | – | 6.89 | –
3 | Cc1c(Br)ccc2nc3c(O)cc(Cl)cc3nc12 | – | – | > 100 µM | <= 1% | 0.3 µM (≈ 0.0971 µg/mL) | 3.27 µM (≈ 1.06 µg/mL) | 2.35 µM (≈ 0.76 µg/mL) | 0.78 µM (≈ 0.252 µg/mL) | > 200 µM | > 200 µM | […] | 6.25 µM (≈ 2.02 µg/mL) | 18.8 µM (≈ 6.08 µg/mL) | – | – | –
4 | Oc1cc(Cl)cc2nc3ccccc3nc12 | – | – | – | – | – | – | – | 18.8 µM (≈ 4.34 µg/mL) | – | – | – | – | – | > 50 µM | 8.04 | MIC (Staphylococcus aureus [14]): 25 µM (≈ 5.77 µg/mL); Activity [15]: Active
5 | COCCOCCOCCOCCSc1c(Br)c(O)c2nc3cccc(C)c3nc2c1Br | – | – | – | – | – | – | – | 2.35 µM (≈ 1.39 µg/mL) | – | – | – | – | – | 3.13 µM (≈ 1.85 µg/mL) | 7.93 | –
6 | CN[C@H](CC(C)C)C(=O)N[C@H]1C(=O)N[C@@H](CC(N)=O)C(=O)N[C@H]2C(=O)N[C@H]3C(=O)N[C@H](C(=O)N[C@H](C(=O)O)c4cc(O)cc(O)c4-c4cc3ccc4O)[C@H](O)c3ccc(c(Cl)c3)Oc3cc2cc(c3O[C@@H]2O[C@H](CO)[C@@H](O)[C@H](O)[C@H]2O[C@H]2C[C@](C)(N)[C@H](O)[C@H](C)O2)Oc2ccc(cc2Cl)[C@H]1O [VANCOMYCIN] | >2000 µM | 2 µM (≈ 2.9 µg/mL) | – | – | – | – | – | – | – | – | – | – | – | – | – | MBC (Enterococcus faecalis [16]): 11.7 µM (≈ 17 µg/mL); MBC (Enterococcus faecium [2]): 750 µM (≈ 1090 µg/mL); MBEC [17]: >2000 µM; MBEC (Staphylococcus aureus [18]): >2000 µM; MBEC (Enterococcus faecalis [10]): >2000 µM
7 | CCSc1c(Br)c(O)c2nc3cccc(C)c3nc2c1Br | 3.13 µM | 12.5 µM (≈ 5.35 µg/mL) | – | 5.7% | 0.3 µM (≈ 0.128 µg/mL) | 1.69 µM (≈ 0.724 µg/mL) | 0.78 µM (≈ 0.334 µg/mL) | – | > 200 µM | > 100 µM | 200 µM | – | 50 µM (≈ 21.4 µg/mL) | – | 7.88 | MIC (Staphylococcus aureus [19]): 0.31 µM (≈ 0.133 µg/mL); MIC (Staphylococcus aureus [20]): 0.31 µM (≈ 0.133 µg/mL); MIC (Staphylococcus aureus [21]): 0.31 µM (≈ 0.133 µg/mL); MIC (Staphylococcus aureus [22]): 0.31 µM (≈ 0.133 µg/mL); MIC (Staphylococcus aureus [23]): 0.31 µM (≈ 0.133 µg/mL); MIC (Staphylococcus aureus [24]): 0.31 µM (≈ 0.133 µg/mL)
8 | COc1cccc(OC)c1C(=O)N[C@@H]1C(=O)N2[C@@H]1SC(C)(C)[C@@H]2C(=O)O [METHICILLIN] | – | – | – | – | – | – | – | – | – | – | – | – | – | – | – | MIC (Staphylococcus aureus [19]): ≥ 37.5 µM; MIC (Staphylococcus aureus [20]): ≥ 37.5 µM; MIC (Staphylococcus aureus [23]): ≥ 37.5 µM; MIC (Staphylococcus aureus [24]): ≥ 37.5 µM
